Experimental findings from ChEMBL document CHEMBL4346700, “Structure-based modification of carbonyl-diphenylpyrimidines (Car-DPPYs) as a novel focal adhesion kinase (FAK) inhibitor against various stubborn cancer cells” (Eur J Med Chem, 2019) are described below.

Molecules are shown by their SMILES. Activity calls are given as the source filed them. No cut-off for these calls is given here.

In series [1] the test system is L02. The experiment in a line: Cytotoxicity against human L02 cells assessed as reduction in cell growth incubated for 72 hrs by MTT assay. The conditions noted are these: L02, 72 h. Background: Tetrazolium dyes change colour on reduction, which living cells bring about.
The test system of series [2] is ASPC1. Description: Antiproliferative activity against human AsPC1 cells assessed as reduction in cell growth incubated for 72 hrs by MTT assay. The conditions noted are these: ASPC1, 72 h.
Series [3] concerns BXPC-3. The experiment in a line: Antiproliferative activity against human BxPC3 cells assessed as reduction in cell growth incubated for 72 hrs by MTT assay. The conditions noted are these: BXPC-3, 72 h.
For series [4], the system named is NCI/ADR-RES. Description: Antiproliferative activity against human MCF7/ADR cells assessed as reduction in cell growth incubated for 72 hrs by MTT assay.
Series [5] relates to NCI-H1975. Description: Antiproliferative activity against human NCI-H1975 cells assessed as reduction in cell growth incubated for 72 hrs by MTT assay. The conditions noted are these: NCI-H1975, 72 h.
Series [6] concerns PANC-1. Description: Antiproliferative activity against human PANC1 cells assessed as reduction in cell growth incubated for 72 hrs by MTT assay. The conditions noted are these: PANC-1, 72 h.
Series [7] in a line: Cytotoxicity against human HPDEC cells assessed as reduction in cell growth incubated for 72 hrs by MTT assay.
In series [8] the target is Focal adhesion kinase 1 (Homo sapiens) (UniProt Q05397). Description: Inhibition of FAK in human AsPC1 cells assessed as reduction in autophosphorylation at 100 nM incubated for 72 hrs by immunoblotting analysis. Type of series: cell-based. An outline of the steps: (§1)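 AsPC-1 cells were treated at 10–100 nM for 72 h and lysed. Lysates were cleared at 14,000 g for 15 min at 4 °C, and 50 µg protein was run on 8–12% SDS-PAGE and transferred to PVDF. Membranes were blocked 2 h in 5% skim milk, probed overnight at 4 °C with primary antibodies (FAK, p-FAK, MEK1, p-MEK1, ERK1/2, p-ERK1/2, β-actin) and detected by ECL.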
Background: Immunoblotting shows a protein as a band on a membrane.

Series [9] relates to ASPC1. The conditions noted are these: Homo sapiens, 125 to 1000 nM.
Series [10] deals with ASPC1. Description: Induction of apoptosis in human AsPC1 cells assessed as apoptotic bodies incubated for 72 hrs by acridine orange/ethidium bromide dye based fluorescent inverted microscopy. Type of series: functional, cell-based. The method, boiled down: (§2)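 AsPC-1 cells (about 2×10⁵ per well) were incubated 12 h, then treated with inhibitor at 150–600 nM for 72 h. Cells were washed twice with PBS and stained with AO/EB (1.0 µg/mL each in PBS). Apoptotic, necrotic and live cells were scored and counted under a fluorescent inverted microscope at 100×.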

Series [11] has as its system ASPC1. The experiment in a line: Induction of apoptosis in human AsPC1 cells assessed as nuclear condensation incubated for 72 hrs by acridine orange/ethidium bromide dye based fluorescent inverted microscopy. In kind it is functional, cell-based. The method, boiled down: as §2
Series [12] concerns ASPC1. Description: Antitumor activity against human AsPC1 cells xenografted in BALB/cJNju-Foxn1nu/Nju mouse assessed as inhibition of tumor growth at 30 mg/kg, po for 7 days. Type of series: functional. The conditions noted are these: 168 h, read-out: TGI. The method, boiled down:
(§3)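 Nude mice were injected subcutaneously in the right axilla with 3×10⁶ AsPC-1 cells in 0.1 mL PBS. Three days later they were randomized into three groups and given compound orally once daily for 7 days, with controls receiving oral 25% PEG-400. Tumor volume was calculated as A×B²/2, and tumor weight was recorded; n = 3.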
Background: In xenograft studies the graft and the host belong to different species.

Series [13] relates to ASPC1. The experiment in a line: Effect on total MEK protein level in human AsPC1 cells at 10 to 100 nM incubated for 72 hrs by immunoblotting analysis. In kind it is cell-based. The conditions noted are these: aspc1, 72 h, 0.1 µM. The method, boiled down: as §1
The test system of series [14] is ASPC1. The experiment in a line: Induction of apoptosis in human AsPC1 cells assessed as membrane blebbing incubated for 72 hrs by acridine orange/ethidium bromide dye based fluorescent inverted microscopy. In kind it is functional, cell-based. The method, boiled down:
as §2

Series [15] has as its system ASPC1. Description: Effect on total ERK protein level in human AsPC1 cells at 10 to 100 nM incubated for 72 hrs by immunoblotting analysis. In kind it is cell-based. The conditions noted are these: aspc1, 72 h, 0.1 µM. The method, boiled down: as §1
The test system of series [16] is ASPC1. The experiment in a line: Induction of apoptosis in human AsPC1 cells assessed as nuclear fragmentation incubated for 72 hrs by acridine orange/ethidium bromide dye based fluorescent inverted microscopy. Type of series: functional, cell-based. An outline of the steps: as §2
Series [17] has as its system ASPC1. Description: Antitumor activity against human AsPC1 cells xenografted in BALB/cJNju-Foxn1nu/Nju mouse assessed as inhibition of tumor growth at 60 mg/kg, po for 7 days. Type of series: functional. The conditions noted are these: 168 h, read-out: TGI. The method, boiled down:
as §3

Focal adhesion kinase 1 (Homo sapiens), sequence (Q05397 2-1052 limits assumed): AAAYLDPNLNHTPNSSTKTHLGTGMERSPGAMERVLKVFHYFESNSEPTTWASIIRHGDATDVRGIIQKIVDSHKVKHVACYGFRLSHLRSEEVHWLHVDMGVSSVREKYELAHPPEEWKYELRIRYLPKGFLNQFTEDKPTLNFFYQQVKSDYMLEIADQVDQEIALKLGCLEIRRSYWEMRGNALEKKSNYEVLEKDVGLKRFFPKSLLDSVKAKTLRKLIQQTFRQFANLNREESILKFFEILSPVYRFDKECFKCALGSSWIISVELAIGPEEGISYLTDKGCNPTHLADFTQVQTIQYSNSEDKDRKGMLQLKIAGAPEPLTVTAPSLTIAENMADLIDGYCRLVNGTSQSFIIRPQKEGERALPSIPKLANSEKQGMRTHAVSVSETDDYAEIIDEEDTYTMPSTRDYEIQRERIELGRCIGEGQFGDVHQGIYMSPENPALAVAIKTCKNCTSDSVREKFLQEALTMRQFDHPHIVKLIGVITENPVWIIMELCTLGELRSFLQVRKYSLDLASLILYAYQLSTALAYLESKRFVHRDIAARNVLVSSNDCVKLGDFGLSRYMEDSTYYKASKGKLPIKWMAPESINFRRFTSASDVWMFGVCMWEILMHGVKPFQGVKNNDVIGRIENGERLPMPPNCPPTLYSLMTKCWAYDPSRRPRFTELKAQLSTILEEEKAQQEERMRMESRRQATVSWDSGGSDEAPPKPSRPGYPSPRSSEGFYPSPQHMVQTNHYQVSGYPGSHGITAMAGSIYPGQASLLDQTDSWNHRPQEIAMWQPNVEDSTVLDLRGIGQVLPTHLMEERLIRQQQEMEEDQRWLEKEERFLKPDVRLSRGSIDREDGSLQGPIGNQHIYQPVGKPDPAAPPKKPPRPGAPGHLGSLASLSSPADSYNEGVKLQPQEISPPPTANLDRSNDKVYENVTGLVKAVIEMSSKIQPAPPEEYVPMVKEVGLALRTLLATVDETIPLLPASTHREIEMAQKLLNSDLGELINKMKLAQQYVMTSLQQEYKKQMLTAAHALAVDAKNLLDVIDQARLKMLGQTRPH

A word on the IC50: it is the concentration needed to halve the response being measured. Regarding `CCC(Oc1ccc(Nc2ncc(Cl)c(Nc3ccccc3C(=O)NC)n2)cc1)C(=O)N1CCOCC1` (configuration not stated), the IC50 in series [1] was 674 nM; in [2] it was 2600 nM; in series [3] it was 8730 nM; in [4], 2100 nM; in series [5], 444 nM; in series [6], 750 nM. In addition, the IC50 in series [7] stood at 2170 nM.
As to `O=C(NC1CC1)c1ccccc1Nc1nc(Nc2ccc(OCC(=O)N3CCOCC3)cc2)ncc1Cl`, the IC50 in series [1] is 910 nM; in [2], above 10000 nM; in series [3] it was above 10000 nM; in series [4] it was above 5000 nM; in series [5], 514 nM; in [6], above 10000 nM. Also, the IC50 in series [7] was determined as 16700 nM.
For orientation: inhibition means the share of the control response that was lost under treatment. With `CNC(=O)c1ccccc1Nc1nc(Nc2ccc(N3CCOCC3)cc2OC)ncc1Cl`, the IC50 was above 10000 nM in series [3]; above 5000 nM in [4]; above 2000 nM in series [5]; above 10000 nM in series [6]; 11400 nM in [7]. Besides, the inhibition in series [8] came out at 100%.
Take `CNC(=O)c1ccccc1Nc1nc(Nc2ccc(CC(=O)N3CCOCC3)cc2)ncc1Cl`: the inhibition result in [9] is “Active”. Moreover, the outcome in series [10], in [11], in [14] and in series [16] was Active. For the same compound, the IC50 in series [1] stood at 3700 nM; in [2], 105 nM; in series [3], 90 nM; in series [4] it was 590 nM; in [5], 1170 nM; in [6], 4120 nM. Further, in series [7], the IC50 stood at 6620 nM. For the same compound, in [12], the inhibition in vivo at 30 mg/kg stood at 87%. For the same compound, the Activity entry in series [13] and in [15] was “Non-Toxic” in each case. Also, the inhibition in vivo at 60 mg/kg in series [17] came to 67%.
For `CNC(=O)c1ccccc1Nc1nc(Nc2ccc(OCC(=O)N3CCOCC3)cc2)ncc1Cl`, the IC50 is 594 nM in series [1]; 1750 nM in series [2]; 5990 nM in series [3]; 2930 nM in series [4]; 160 nM in series [5]; above 10000 nM in series [6]. The IC50 in series [7] was 4790 nM.
Regarding `CNC(=O)c1ccccc1Nc1nc(Nc2ccc(OC(C)C(=O)N3CCOCC3)cc2)ncc1Cl` (configuration not stated), the IC50 was determined as 821 nM in [1]; 2870 nM in series [2]; 5340 nM in series [3]; 1440 nM in series [4]; 495 nM in series [5]; 1540 nM in series [6]. In addition, the IC50 in series [7] was found to be 1040 nM.
For `CNC(=O)c1ccccc1Nc1nc(Nc2ccc(SCC(=O)N3CCOCC3)cc2)ncc1Cl`, the IC50 in series [1] amounted to 4330 nM; in series [2], 1220 nM; in series [3], 2890 nM; in series [4], 1820 nM; in [5] it was 413 nM; in [6], 5510 nM. Also, the IC50 in [7] is 1990 nM.
